# Sampled rows, rich in hits. Any-hit rate of the full collection: about 3.1%.
# KCNK9 inh: blocks the human KCNK9 two-pore domain potassium channel | Q9NPC2 | B-score at 10 µM | HEK293 KCNK9, FluxOR thallium flux fluorescence; hits give low values | 310,000 tested, 1.2% active;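 active = ratio B-score over 3 SD below the library mean, with starting fluorescence within 5 SD of its mean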;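 also: negative B-score means less thallium flux so channel inhibition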
# Target sequence (Q9NPC2 whole entry, looked up, the tested form may be a part): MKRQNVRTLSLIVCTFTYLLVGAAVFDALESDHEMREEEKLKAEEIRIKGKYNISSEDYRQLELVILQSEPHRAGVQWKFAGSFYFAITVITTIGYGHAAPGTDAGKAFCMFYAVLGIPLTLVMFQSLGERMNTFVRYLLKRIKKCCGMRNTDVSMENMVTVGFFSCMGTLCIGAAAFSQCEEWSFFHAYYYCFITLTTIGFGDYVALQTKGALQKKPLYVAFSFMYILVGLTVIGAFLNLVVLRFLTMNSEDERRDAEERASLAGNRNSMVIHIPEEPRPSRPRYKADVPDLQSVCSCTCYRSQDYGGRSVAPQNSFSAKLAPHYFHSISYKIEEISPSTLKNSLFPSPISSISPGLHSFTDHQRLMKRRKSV
# KCNQ1 act: potentiators or activators of human KCNQ1 potassium channel | P51787 | CHO-K1 KCNQ1, thallium flux FluxOR fluorescence; hits give high values | B-score at 10 µM | 310,000 tested, 0.35% active | AID 2648;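 active = fluorescence ratio B-score, a plate-corrected score, at least three library SD, with initial intensity B-score within 5 SD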
#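 Material: CHO-K1 cells stably expressing KCNQ1. Medium: assay buffer for compound exposure, DMSO matched across wells. Reagent: K+/Tl+ depolarizing stimulus. Compound dosing: single-concentration screen. Times: 37 °C overnight plating, 90-min dark dye load, 20-min compound pretreatment. Technique: FluxOR Tl+ flux fluorescence.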
# hERG rescue: hERG (human) protection from proarrhythmic block. Q12809. CHO-hERG, FluxOR thallium flux, dofetilide IC70 present. activation (rescue from dofetilide block), less the hit threshold, % at 10 µM. 310,000 tested, 0.51% active. AID 1511;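 active = activation above the mean of controls blocked by dofetilide plus 5 SD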;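 also: thallium influx through hERG after potassium depolarization seen as dye fluorescence rise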
# KCNK3 inh: human KCNK3 channel inhibition, primary screen. O14649. CHO-KCNK3 thallium flux, FluxOR fluorescence; hits give low values. B-score at 10 µM. 340,000 tested, 0.84% active. AID 602410;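 active = B-score under library mean minus 4 SD, starting fluorescence ratio at most library mean plus 5 SD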;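 also: more negative B-score means stronger inhibition of thallium flux through KCNK3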
# KCNQ1 block: inhibitors of human KCNQ1 potassium channel. CHO-K1 KCNQ1, FluxOR thallium flux fluorescence; hits give high values. B-score at 10 µM. 310,000 tested, 1.3% active. P51787. AID 2642;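 active = compounds whose thallium flux B-score, printed positive for inhibition, exceeds three library SD while starting fluorescence stays within three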;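 also: channel opened by potassium depolarization with thallium stimulus after 20 min compound exposure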
# * marks the source's active call; other numbers are inactive results; i = inactive; · = no result shown; ! = not active in a repeat.
SMILES,KCNK9 inh,KCNQ1 act,hERG rescue,KCNK3 inh,KCNQ1 block
CCc1noc(C)c1C(=O)N(C)CC(=O)Nc1ccccc1Br,i,i,-14,i,i
O=C1NC(=S)S/C1=C\c1cc2ccccc2nc1N1CCCCC1,i,i,-6,i,i
Cc1ccc(S(=O)(=O)/N=C2/NC(=O)/C(=C\c3cc(Br)cc(Br)c3O)S2)cc1,i,i,-16,i,7*
Nc1ccn(Cc2ccccc2)n1,i,i,41*,i,i
COCc1cc(C)nc(OCC(=O)N/N=C\c2cc(C)n(-c3cccc(C(F)(F)F)c3)c2C)c1C#N,i,i,-5,i,i
CCCCCCCCC1=NCCc2c1[nH]c1ccccc21,i,i,-23,i,8*
O=C(NCc1ccccc1)C(=O)Nc1nc(C23CC4CC(CC(C4)C2)C3)cs1,i,10*,18*,i,i
N#Cc1cc(C(=O)c2cc(F)ccc2O)cn(-c2nccs2)c1=O,i,i,-13,i,8*
COc1cccc(OC)c1OCc1cc(C2C3CCCC=C3C(C#N)=C(N)C2(C#N)C#N)c(C)cc1C (stereo unspecified),i,i,-4,i,7*
COc1ccc(OC)c(NC(=O)c2c(NC(=O)c3ccco3)sc3c2CCC3)c1,-7.5*,i,-9,·,i
COc1ccc(CCNC2CC(=O)N(CCc3ccccc3)C2=O)cc1 (stereo unspecified),i,i,7.1*,i,i
Cc1ccc(S(=O)(=O)N2CCN(C(=O)COC(=O)CCOc3ccc(C(C)(C)C)cc3)CC2)cc1,i,i,-21,i,6*
CN(C)c1ncc(C2=C(Cl)C(=O)C(N3CCCC3)=C(Cl)C2=O)s1,i,i,-46,i,7*
C=CC[n+]1c(/C=C/c2ccc(OC(C)=O)c(OC)c2)ccc2ccccc21,i,12*,-7,i,i
CCCCCCCN1C(Nc2ccccc2)=NC[C@@H]1CC(C)C,i,i,-14,i,7*
CC(CCc1ccccc1)NC(=O)C1CCCN(C(=O)c2cc3sccc3n2C)C1 (stereo unspecified),i,i,0,i,i
O=C(N/N=C/c1c(O)ccc2ccccc12)c1ccc(Br)o1,i,i,-15,i,6*
CC1=C(C(=O)Nc2ccccc2)C(c2ccco2)C(C#N)=C(SCc2ccccc2)N1 (stereo unspecified),i,i,-12,·,11*
COC(=O)[C@H](C)N(Cc1ccc(Cl)c(Cl)c1)S(=O)(=O)CCNC1CCCC1,·,·,·,i,·
O=C(NC(=S)Nc1ccccc1N1CCCC1)c1ccc(-c2cccc([N+](=O)[O-])c2)o1,i,8*,-1,i,i
COc1ccc(C(=O)NC(=S)N2CCC(C)CC2)cc1,i,i,8.2*,i,i
O=P(c1ccccc1)(c1ccccc1)c1cc(Br)cc(Br)c1OCCO,i,i,-13,i,i
C=CCNc1nnc(SCC(=O)N2CCC(C(N)=O)CC2)s1,i,9*,-4,i,i
Cc1ccc(C(=O)Nc2ccc(C(=O)N3CCCCC3)cc2)o1,i,i,-9,i,i
CCOC(=O)c1c(NC(=O)CSc2nnc(-c3ccco3)o2)sc(C)c1C,i,i,-5,i,i
SMILES,KCNK9 inh,KCNQ1 act,hERG rescue,KCNK3 inh,KCNQ1 block
O=C(NC(=S)Nc1ccc(CN2CCCCC2)cc1)c1cccc(OCc2ccccc2)c1,i,i,-43,i,8*
O=C(Cc1ccc(Cl)cc1)NC(=S)Nc1ccccc1N1CCOCC1,·,·,·,i,·
CCCC[C@@H]1C[C@H]1[C@@H](NC(=O)c1cccs1)c1ccc(C(F)(F)F)cc1,-7.3*,i,-15,·,i
COCCNC(=O)C(c1ccccc1F)N(C(=O)C(=O)NC1CCCC1)C1CCCCC1 (stereo unspecified),i,i,-18,i,i
CCOC(=O)/C(=N\Nc1ccccc1Cl)N1CCN(Cc2ccccc2)CC1,-8*,i,-6,i,7*
Cn1c(=O)c2c(ncn2CC(=O)N/N=C/C(Cl)=C/c2ccccc2)n(C)c1=O,i,11*,-8,i,i
COc1ccc(N(C)C(=O)c2ccc3nc(-c4ccccc4)c(-c4ccccc4)nc3c2)cc1,-7.4*,i,-10,i,9*
O=C(NNS(=O)(=O)c1ccc2ccccc2c1)NC1CCCCC1,i,i,-4,i,i
O=C(Nc1cccnc1)c1cc(-c2ccccc2)on1,i,i,-1,i,i
CCOc1ccc(S(=O)(=O)N2CCCCC2)cc1NC(=O)Cc1cccs1,i,i,-8,i,i
CN(C)c1cccc(C(=O)OCC(=O)Nc2ccccc2Sc2ccccc2)c1,i,i,-14,i,6*
O=C(c1cnn(C(=O)c2ccc(O)cc2)c1)c1ccccc1O,i,i,-11,·,6*
CS(=O)(=O)N(CCc1ccccc1)CC(=O)Nc1ccc2c(c1)OCO2,-7.9*,i,-8,i,i
CN(C)CCN=Cc1c(O)n(Cc2ccccc2)c(=O)c2ccccc12,i,i,-9,i,i
N#Cc1ccc(C2=NC(C(F)(F)F)(C(F)(F)F)c3c(n(Cc4ccco4)c(=O)[nH]c3=O)N2)cc1,i,i,-17,i,7*
CNC(=O)C12CC3CC(C1)CC(c1ccc(C)cc1)(C3)C2,i,i,-6,i,i
Cc1cc(C)n(CC(=O)N2c3ccccc3Sc3ccc(C(F)(F)F)cc32)n1,i,i,-11,i,i
O=C(NCCc1ccccc1O)c1cc2c(cc1[N+](=O)[O-])OCO2,·,·,·,i,·
C[C@H](NC(=O)c1[nH]cnc1C(=O)N[C@H](C)c1ccccc1)c1ccccc1,·,·,·,i,·
Cc1nn(C(C)(C)C)c(OC(=O)c2ccc3c(c2)OCO3)c1S(=O)(=O)c1ccccc1,i,i,-9,-10*,i
COc1ccc(C(c2nnnn2Cc2ccccc2)N2CCN(c3ccccc3)CC2)cc1 (stereo unspecified),i,i,-4,i,i
COc1ccc(N2CCN(c3nc4cc(C)ccc4cc3C=O)CC2)cc1,i,i,-9,i,i
O=C1C=C(O)C(n2cncn2)C(c2ccc(F)cc2)C1 (stereo unspecified),i,i,5.2*,i,i
CC1CCN(C(=O)COC(=O)c2ccc([N+](=O)[O-])o2)CC1,·,·,·,i,·
Nc1nonc1-n1nnc(C(=O)N/N=C/c2ccc(Cl)cc2Cl)c1CN1CCCC1,i,i,-3,i,i
